Data published in ChEMBL document CHEMBL1131159, “Bis-cationic heteroaromatics as macrofilaricides: synthesis of bis-amidine and bis-guanylhydrazone derivatives of substituted imidazo[1,2-a]pyridines” (1998).
“And” between values parts separate entries of the source, which are not always exact repeats. Equal entries are not always repeated.

Legend:
[1] = test system: Meriones unguiculatus; test: Compound was tested for macrofilarial reduction at 100 mg/kg dosage by subcutaneous administration for a period of 5 days against Brugia pahangi (Brugia pahangi). * Toxicity noted at this dosage; type: functional
Procedure, shortened: (§1)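 Jirds doubly infected with A. viteae and B. pahangi were dosed subcutaneously once daily on five successive days. Each series included a flubendazole positive control at 2.0 mg/day for 5 days. Jirds were killed 56 days later and worms of each species counted. Worm percentage was compared with untreated negative controls, and ≥60% reduction was scored as active.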

[2] = test system: Acanthocheilonema viteae; test: Macrofilarial reduction at 100 mg/kg dosage by subcutaneous administration for a period of 5 days against Acanthocheilonema viteae; type: functional; procedure, shortened: as §1
[3] = test system: Meriones unguiculatus; test: Compound was tested for macrofilarial reduction at 100 mg/kg dosage by subcutaneous administration for a period of 5 days against Acanthocheilonema viteae (Acanthocheilonema viteae) * Toxicity noted at this dosage; type: functional; procedure, shortened: as §1
[4] = test system: Brugia pahangi; test: Macrofilarial reduction at 100 mg/kg dosage by subcutaneous administration for a period of 5 days against Brugia pahangi; type: functional; procedure, shortened: as §1
[5] = Compound was tested for macrofilarial reduction at 12.5 mg/kg dosage by subcutaneous administration for a period of 5 days against Acanthocheilonema viteae (Acanthocheilonema viteae); type: functional, Meriones unguiculatus; procedure, shortened: as §1
[6] = test system: Meriones unguiculatus; test: Compound was tested for macrofilarial reduction at 12.5 mg/kg dosage by subcutaneous administration for a period of 5 days against Brugia pahangi (Brugia pahangi).; type: functional; procedure, shortened: as §1
[7] = test system: Meriones unguiculatus; test: Compound was tested for macrofilarial reduction at 50 mg/kg dosage by subcutaneous administration for a period of 5 days against Acanthocheilonema viteae (Acanthocheilonema viteae); type: functional; procedure, shortened: as §1
[8] = test system: Meriones unguiculatus; test: Compound was tested for macrofilarial reduction at 50 mg/kg dosage by subcutaneous administration for a period of 5 days against Brugia pahangi (Brugia pahangi).; type: functional; procedure, shortened: as §1
[9] = test system: Meriones unguiculatus; test: Compound was tested for macrofilarial reduction at 25 mg/kg dosage by subcutaneous administration for a period of 5 days against Acanthocheilonema viteae (Acanthocheilonema viteae); type: functional; procedure, shortened: as §1
[10] = test system: Meriones unguiculatus; test: Compound was tested for macrofilarial reduction at 25 mg/kg dosage by subcutaneous administration for a period of 5 days against Brugia pahangi (Brugia pahangi).; type: functional; procedure, shortened: as §1
[11] = test system: Meriones unguiculatus; test: Compound was tested for macrofilarial reduction at 6.25 mg/kg dosage by subcutaneous administration for a period of 5 days against Acanthocheilonema viteae (Acanthocheilonema viteae); type: functional; procedure, shortened: as §1
[12] = test system: Meriones unguiculatus; test: Compound was tested for macrofilarial reduction at 1.56 mg/kg dosage by subcutaneous administration for a period of 5 days against Brugia pahangi (Brugia pahangi).; type: functional; procedure, shortened: as §1
[13] = test system: Meriones unguiculatus; test: Compound was tested for macrofilarial reduction at 75 mg/kg dosage by subcutaneous administration for a period of 5 days against Acanthocheilonema viteae (Acanthocheilonema viteae); type: functional; procedure, shortened: as §1
[14] = test system: Meriones unguiculatus; test: Compound was tested for macrofilarial reduction at 3.12 mg/kg dosage by subcutaneous administration for a period of 5 days against Acanthocheilonema viteae (Acanthocheilonema viteae); type: functional; procedure, shortened: as §1
[15] = test system: Meriones unguiculatus; test: Compound was tested for macrofilarial reduction at 1.56 mg/kg dosage by subcutaneous administration for a period of 5 days against Acanthocheilonema viteae (Acanthocheilonema viteae); type: functional; procedure, shortened: as §1
[16] = test system: Meriones unguiculatus; test: Compound was tested for macrofilarial reduction at 75 mg/kg dosage by subcutaneous administration for a period of 5 days against Brugia pahangi (Brugia pahangi).; type: functional; procedure, shortened: as §1
[17] = test system: Meriones unguiculatus; test: Compound was tested for macrofilarial reduction at 3.12 mg/kg dosage by subcutaneous administration for a period of 5 days against Brugia pahangi (Brugia pahangi).; type: functional; procedure, shortened: as §1
[18] = test system: Meriones unguiculatus; test: Compound was tested for macrofilarial reduction at 6.25 mg/kg dosage by subcutaneous administration for a period of 5 days against Brugia pahangi (Brugia pahangi).; type: functional; procedure, shortened: as §1
[19] = test system: Meriones unguiculatus; test: Compound was tested for macrofilarial reduction at 100 mg/kg dosage by subcutaneous administration for a period of 5 days against Acanthocheilonema viteae (Acanthocheilonema viteae); Toxic; type: functional, organism-based; parameters: dose 100 mg/kg; procedure, shortened: as §1
[20] = test system: Meriones unguiculatus; test: Compound was tested for macrofilarial reduction at 100 mg/kg dosage by subcutaneous administration for a period of 5 days against Brugia pahangi (Brugia pahangi); Toxic; type: functional, organism-based; parameters: dose 100 mg/kg; procedure, shortened: as §1

| Structure (SMILES) | Reduction [2] [%] | Reduction [4] [%] | also measured |
| --- | --- | --- | --- |
| N=C(NN=Cc1ccc(-c2cn3cc(C=NNC(=N)N4CCCC4)ccc3n2)cc1)N1CCCC1 | 60 | 0 | Reduction [1]: 0%; Reduction [3]: 73% |
| CN1CCN(C(=N)/C=C/c2ccc(-c3cn4cc(/C=C/C(=N)N5CCN(C)CC5)ccc4n3)cc2)CC1 |  |  | Reduction [5]: 57%; Reduction [6]: 0% |
| C(=Cc1ccc(-c2cn3ccccc3n2)cc1)C1=NCCN1 | 28 | 18 |  |
| N=C(c1ccc(-c2cn3ccccc3n2)cc1)N1CCCC1 | 0 | 36 |  |
| c1ccc(-c2cn3cc(C4=NCCN4)ccc3n2)cc1 | 0 | 42 |  |
| C(=NNC1=NCCN1)c1ccc2nc(C=NNC3=NCCN3)cn2c1 | 5 | 5 |  |
| Cc1ccc(S(=O)(=O)NN=Cc2ccc(-c3cn4cc(C=NNS(=O)(=O)c5ccc(C)cc5)ccc4n3)cc2)cc1 | 0 | 16 |  |
| N=C(c1ccc2nc(-c3ccccc3)cn2c1)N1CCCC1 |  |  | Reduction ([2]; 100 mg/kg): 60% and 27%; Reduction ([4]; 100 mg/kg): 25% and 0% |
| C(=NNC1=NCCN1)c1ccc(/C=C/c2cn3cc(C=NNC4=NCCN4)ccc3n2)cc1 | 24 | 4 |  |
| c1cc(-c2cn3cc(C4=NCCN4)ccc3n2)ccc1C1=NCCN1 | 0 | 35 |  |
| C(/C=C/c1ccc(-c2cn3cc(/C=C/C=NNC4=NCCN4)ccc3n2)cc1)=NNC1=NCCN1 | 71 | 18 |  |
| Nc1ccc(C(=O)NN=Cc2ccc(-c3cn4cc(C=NNC(=O)c5ccc(N)cc5)ccc4n3)cc2)cc1 | 0 | 8 |  |
| C(/C=C/c1ccc(-c2cn3cc(/C=C/C=NNC4=NCCCN4)ccc3n2)cc1)=NNC1=NCCCN1 |  |  | Reduction [5]: 50%; Reduction [7]: 100%; Reduction [6]: 38%; Reduction ([2]; 100 mg/kg): 100% and 64%; Reduction [8]: 38%; Reduction [9]: 73%; Reduction [10]: 13% |
| C(=NNC1=NCCCN1)c1ccc(-c2cn3cc(C=NNC4=NCCCN4)ccc3n2)cc1 | 100 |  | Reduction ([11]; 6.25 mg/kg): 100% and 75%; Reduction ([5]; 12.5 mg/kg): 100% and 64%; Reduction [7]: 100%; Reduction [12]: 16%; Reduction [13]: 100%; Reduction [14]: 88%; Reduction [8]: 0%; Reduction ([4]; 100 mg/kg): 9% and 0%; Reduction [15]: 73%; Reduction [16]: 0%; Reduction [10]: 0%; Reduction [17]: 11% |
| C(=NNc1ccccn1)c1ccc(-c2cn3cc(C=NNc4ccccn4)ccc3n2)cc1 | 0 | 0 |  |
| C(=NNC1=NCCC1)c1ccc(-c2cn3cc(C=NNC4=NCCC4)ccc3n2)cc1 | 24 | 5 |  |
| C(=NNC1=NCCS1)c1ccc(-c2cn3cc(C=NNC4=NCCS4)ccc3n2)cc1 | 0 | 38 |  |
| C(=NNC1=NCCCN1)c1ccc(/C=C/c2cn3cc(C=NNC4=NCCCN4)ccc3n2)cc1 | 100 | 32 |  |
| C(=NNC1=NCCCN1)c1ccc2nc(-c3ccccc3)cn2c1 | 30 | 0 |  |
| N=C(/C=C/c1ccc(-c2cn3cc(/C=C/C(=N)N4CCOCC4)ccc3n2)cc1)N1CCOCC1 |  |  | Reduction [5]: 50%; Reduction [6]: 0% |
| N=C(/C=C/c1ccc(-c2cn3cc(/C=C/C(=N)N4CCCC4)ccc3n2)cc1)N1CCCC1 |  |  | Reduction [11]: 72%; Reduction [18]: 0% |

| Structure (SMILES) | Reduction [2] [%] | Reduction [4] [%] | also measured |
| --- | --- | --- | --- |
| C(=NNC1=NCCN1)c1ccc(-c2cn3cc(C=NNC4=NCCN4)ccc3n2)cc1 |  |  | Reduction [5]: 82%; Reduction [7]: 100%; Reduction [6]: 0%; Reduction ([2]; 100 mg/kg): 100% and 78%; Reduction [8]: 0%; Reduction ([9]; 25 mg/kg): 82% and 73%; Reduction ([4]; 100 mg/kg): 18% and 11% |
| C(=NNC1=NCCCN1)c1ccc(-c2cn3ccccc3n2)cc1 | 0 | 0 |  |
| C(=NNC1=NCCN1)c1ccc2nc(-c3ccccc3)cn2c1 | 20 | 0 |  |
| C(=NNC1=NCCN1)c1ccc(-c2cn3ccccc3n2)cc1 | 60 | 0 |  |
| C(=NNC1=NCCCN1)c1ccc2nc(C=NNC3=NCCCN3)cn2c1 | 0 | 5 |  |
| C(=Cc1ccc(-c2cn3ccccc3n2)cc1)C1=NCCS1 | 0 | 0 |  |
| N=C(NN=Cc1ccc(-c2cn3ccccc3n2)cc1)N1CCOCC1 | 0 | 12 |  |
| N=C(NN=Cc1ccc(-c2cn3ccccc3n2)cc1)N1CCCC1 | 47 | 0 |  |
| N=C(c1ccc(-c2cn3ccccc3n2)cc1)N1CCOCC1 | 0 | 29 |  |
| c1ccn2cc(-c3ccc(C4=NCCCN4)cc3)nc2c1 | 0 | 0 |  |
| c1ccn2cc(-c3ccc(C4=NCCN4)cc3)nc2c1 | 20 | 8 |  |
| N=C(c1ccc(-c2cn3cc(C(=N)N4CCCC4)ccc3n2)cc1)N1CCCC1 |  |  | Reduction [14]: 39%; Reduction [17]: 0% |
| N=C(c1ccc2nc(-c3ccccc3)cn2c1)N1CCOCC1 | 0 | 12 |  |
| N=C(NN=Cc1ccc2nc(C=NNC(=N)N3CCCC3)cn2c1)N1CCCC1 | 0 | 5 |  |
| N=C(c1ccc(/C=C/c2cn3cc(C(=N)N4CCCC4)ccc3n2)cc1)N1CCCC1 |  |  | Reduction [19]: Toxic; Reduction [20]: Toxic |
| N=C(NN=C/C=C/c1ccc(-c2cn3cc(/C=C/C=NNC(=N)N4CCCC4)ccc3n2)cc1)N1CCCC1 |  |  | Reduction [5]: 50%; Reduction [6]: 38% |
| C(=Cc1ccc(-c2cn3cc(C=CC4=NCCS4)ccc3n2)cc1)C1=NCCS1 | 0 | 0 |  |
| CC(C)NC(=N)c1ccc(/C=C/c2cn3cc(C(=N)NC(C)C)ccc3n2)cc1 |  |  | Reduction [19]: Toxic; Reduction [20]: Toxic |
| C(=C\c1cn2cc(C3=NCCN3)ccc2n1)/c1ccc(C2=NCCN2)cc1 |  |  | Reduction [19]: Toxic; Reduction [20]: Toxic |
| N=C(c1ccc(-c2cn3ccccc3n2)cc1)N1CCCCC1 | 0 | 15 |  |
| CC(C)NC(=N)NN=Cc1ccc(-c2cn3cc(C=NNC(=N)NC(C)C)ccc3n2)cc1 | 100 | 32 |  |
